Dynein transport = dynein cargo transport inhibition; z-score, hits read low; 3617.4 mouse cells, GR-EGFP nuclear translocation imaging; test concentration mostly 20 µM; stimulated with dexamethasone, 1 µM; active compounds read low; AID 1381; 220,000 tested, 0.47% active;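 active = plate z-score of nuclear minus cytoplasmic receptor signal below a set negative limit, without overly bright fluorescence or cell loss, cut at about -3.5 in these data, passing the limit was not always enough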;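 also: z-score of nuclear minus cytoplasmic ring GR-EGFP intensity difference per well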
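medium = tetracycline-free induction medium containing charcoal-stripped FBS | probe or stimulus = dexamethasone, 1.0 µM final | timing = 48 h induction, then 1 h compound, then 30 min agonist, 37 °C | detection = automated 10x imaging of fixed Hoechst-stained cells | read-out basis = nuclear versus cytoplasmic GR-EGFP signal, averaged per well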
MT stabilizer = microtubule stabilizers in HeLa cells. HeLa tubulin immunostaining HCS, 24 h; share of cells brighter than vehicle mean+2SD. AID 2205. % tubulin-high responders, % at 10 µM. 200,000 tested, 0.83% active;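 active = plate Z-score above 3 for both tubulin-high and condensed-nucleus cell shares, with cell loss under 80%, at 10 µM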;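 also: anti alpha tubulin signal scored within the nucleus-defined area of each cell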
Lmaj promast = Leishmania major promastigote growth inhibition. Leishmania major promastigotes, resazurin fluorescence viability. inhibition, % at 10 µM. 200,000 tested, 9% active; in the data active = inhibition above about 50%;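 also: promastigotes grown with compound for 44 hours at 28 °C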
b-catenin transl = alters nuclear translocation of beta-catenin in HeLa cells; immunofluorescence imaging; nuclear translocation activity, % at 5 µM; 190,000 tested, 0.3% active; AID 1665;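 active = nuclear translocation activity above 50% at 5 µM, with a well cell count of 50 or more; inconclusive = wells under 50 cells across six images, flagged as toxic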;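 also: per-cell ratio of nuclear to cytoplasmic median beta-catenin stain intensity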
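System: HeLa cells, endogenous beta-catenin; compound dosing: 5 µM primary single dose, 0.1% DMSO, 0.02–20 µM confirmation series; incubation: 24 h compound exposure at 37°C, 5% CO2; signal: beta-catenin immunofluorescence imaging with DAPI; evaluation: % activation, nuclear-to-cytoplasmic median beta-catenin signal ratio per cell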
HSV replic up = HSV replication enhancement. 220,000 tested, 0.005% active. maximum fold increase. HSV replication augmentation in cells, fold increase; in the data active = maximum fold increase above about 1.5; inconclusive = no clear call, values can overlap the other calls; tested in PC3 cells
Of the large screens only hits and unclear results are named; the others gave an inactive call. A selection: hits, their analogues and other compounds. The true share with any hit is near 8.9%.

Cc1ccc(-c2csc3nc4c5ccccc5c(NCCCN(C)C)nn4c(=O)c23)cc1	MT stabilizer 77, Lmaj promast 101
Nc1ccc(OCCCc2c(N)nc(N)nc2N)cc1	none (no result: MT stabilizer, Lmaj promast)
CC(=O)c1cccc(NC(=O)c2ccc(N(Cc3ccc(C)cc3)S(C)(=O)=O)cc2)c1	Lmaj promast 53
CC(C)NCC(O)COCc1ccc(Cl)cc1 (stereo not given)	none
CCOC(=O)N1CCN(C(=O)c2cc(-c3ccc(OCC)cc3)nc3ccccc23)CC1	none (no result: b-catenin transl)
O=C(CSc1nnc(-c2ccc(Br)cc2)o1)Nc1cccc2ccccc12	none
CC(=O)N1CCc2c(sc(NC(=O)c3ccc4c(c3)OCCO4)c2C#N)C1	MT stabilizer 34, Lmaj promast 54, b-catenin transl 57
CC(C)(C)OC(=O)NCCCCCNC(=O)c1[nH]cnc1C(=O)N[C@@H](Cc1ccccc1)C(=O)OCc1ccccc1	none
CC(CCc1ccccc1)NC(=O)CSc1ccccc1 (stereo not given)	Lmaj promast 52.1
C=CCc1cc(Cl)ccc1OCCOCCNC(C)(C)C	Lmaj promast 99
Cc1cc(C)c(C#N)c(SCc2nc3ccccc3c(=O)[nH]2)n1	none
O=C(c1cccc(C(=O)N(c2ccccn2)C2CCCCC2)c1)N(c1ccccn1)C1CCCCC1	none
COc1cc(-n2c(-c3ccccc3)n[nH]c2=S)c(OC)cc1Cl	Lmaj promast 59
Cc1ccc(C(=O)Nc2ccc(CN3CCCCC3)cc2)c(C)c1	Lmaj promast 74.2
COc1cccc(-c2cc(-c3cccnc3)c(C#N)c(N)n2)c1	none (no result: MT stabilizer, Lmaj promast)
Brc1cccc(OCCOCCn2ccnc2)c1	Lmaj promast 99
O=C(O)c1ccc(Nc2cnc3ccccc3n2)cc1	none
COC(=O)c1ccc(-c2ccc(C(c3c(C)[nH][nH]c3=O)c3c(C)[nH][nH]c3=O)o2)cc1	Lmaj promast 97
CC(=O)N1CCc2cc(S(=O)(=O)NC(C(=O)NC3CCCc4ccccc43)C(C)C)ccc21 (stereo not given)	none
CC(C)N(C(=O)NC(=O)Nc1ccccn1)S(C)(=O)=O	none
CC1=NN(c2cccc(C(=O)O)c2)C(=O)/C1=C\C=C\c1ccco1	Dynein transport -4.61 (no result: HSV replic up)
CCOC(=O)C1=C(C)C2C3C(=O)N(c4ccc(C)cc4C)C(=O)C3C1(C)C1C(=O)N(c3ccc(C)cc3C)C(=O)C21 (stereo not given)	Lmaj promast 74
CCOC(=O)c1ccc(NC2=CC(=O)C(=O)c3ccccc32)cc1	Lmaj promast 100
COc1ccccc1-n1c(SCC(=O)Nc2ccccc2F)nc2[nH]ncc2c1=O	none
COc1ccccc1NS(=O)(=O)c1cc(NC(=O)c2ccco2)ccc1N1CCOCC1	Lmaj promast 100
CCOc1cc(C2C(C(=O)OC)=C(C)N=C3SCCC(=O)N32)ccc1OC(C)=O (stereo not given)	none
O=C(c1ccco1)N1CCN(c2ccc(Cl)cc2)CC1	none
C=CCc1ccc(OCC(O)CN2CCC(Cc3ccccc3)CC2)c(OC)c1 (stereo not given)	Lmaj promast 100
COC(=O)c1ccc2nc(C)cc(Nc3ccccc3C)c2c1	none (no result: HSV replic up)
COc1cc(C2NC(=O)NC(c3ccccc3)=C2C(C)=O)cc(Cl)c1OCC(=O)O (stereo not given)	none
Cc1ccc(NC2=C/C(=N\S(=O)(=O)c3cccs3)c3ccccc3C2=O)c(C)c1	Lmaj promast 101, HSV replic up inconclusive
Nc1c(N)c2ccccc2oc1=O	none
O=Cc1ccc(-n2cncn2)cc1	none
Cc1nc2ccccn2c1C(=O)NCC(C)C	none (no result: b-catenin transl)
CCN(CC(=O)NCCc1ccccc1)S(=O)(=O)c1ccc(Br)cc1	none
C=CCOc1ccc(CNC(C)(C)C)cc1OC	none
O=C(NCCCN1CCOCC1)c1ccc(Sc2ccc(F)cc2)c([N+](=O)[O-])c1	Lmaj promast 100
CCCOc1c(Br)cc(C2C3=C(CCCC3=O)N(C)C3=C2C(=O)CCC3)cc1OC	Lmaj promast 97 (no result: b-catenin transl)
COc1cccc(CN2CCN(Cc3ccc4c(c3)OCCO4)CC2CCO)c1 (stereo not given)	Lmaj promast 70
COc1cc(-c2ccc(=O)[nH]n2)ccc1OC(F)F	none (no result: Dynein transport, MT stabilizer, Lmaj promast)
COc1ccc(-c2cc(C3CCN(Cc4ccc([N+](=O)[O-])cc4)CC3)[nH]n2)cc1	Lmaj promast 56
Cc1cc(NC(=O)CN2C(=O)NC3(CCCCC3C)C2=O)no1 (stereo not given)	Lmaj promast 58
c1ccc(Nc2nc(NCC3CCCO3)c3ccccc3n2)cc1 (stereo not given)	Lmaj promast 98.5
COc1nc(Nc2ccc(C(C)C)cc2)nc(OC)n1	Lmaj promast 86.2 (no result: b-catenin transl)
